According to publication PMC11661117 (bioRxiv, 2025):

Assays:
tdTomato fibroblasts [1] = assay: 3D bioprinted HSE, submerged model, tdTomato signal; format: cell-based, human; details: for CC50: read-out: submerged CC50, tdTomato fibroblasts, triplicate
Outline: (§1)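 Skin equivalent: printed fibrin/gelatin/collagen dermis with tdTomato-labelled fibroblasts and 20,000 keratinocytes on a transwell. One day after keratinocyte seeding, GFP HSV-1 K26 (MOI 0.1) was added apically and test compound to the basal medium, and tissues fixed at 48 hpi. GFP and tdTomato total fluorescence were read from 4X z-stack maximum projections within a ~4 mm circular mask. Values were normalised to DMSO-infected and uninfected wells. Triplicate dose-response, curve-classed.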

[2] = system: HSV-1 strain K26 (GFP-expressing); assay: 3D bioprinted HSE, submerged model, apical HSV-1 infection, GFP signal; format: cell-based; details: for Emax: Human alphaherpesvirus 1, 48 h, read-out: submerged Max Inhibition (%); for submerged Curve Class: CRC class for HSV-1 inhibition
Outline: as §1

[3] = system: HSV-1 strain K26 (GFP-expressing); assay: 3D bioprinted HSE, ALI model, basolateral HSV-1 infection, GFP signal; format: cell-based; details: for Emax: Human alphaherpesvirus 1, 48 h, read-out: ALI Max Inhibition (%); for ALI Curve Class: CRC class for HSV-1 inhibition
Outline: (§2)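 Bioprinted dermal base (fibrinogen, gelatin, collagen I) on a transwell membrane, with 20,000 keratinocytes seeded on top and tdTomato-labelled fibroblasts. Four days after air-lift, GFP HSV-1 K26 (MOI 0.1, in cornification medium) and test compound were added basally, and tissues fixed at 48 hpi. Imaging: 4X z-stack maximum projection, edge mask and ≥14.8 µm object filter. GFP and tdTomato were normalised to infected DMSO and uninfected controls (tdTomato floor 0). Triplicate dose-response, curve-classed.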

[4] = 3D bioprinted HSE, ALI model, tdTomato signal; format: cell-based, human; details: human
Outline: as §2

[5] = 3D bioprinted HSE, submerged model, tdTomato signal; format: cell-based, human; details: human
Outline: as §1

[6] = system: HSV-1 strain K26 (GFP-expressing); format: cell-based; details: 2D monoculture
[7] = system: HSV-1 strain K26 (GFP-expressing); format: cell-based; details: 2D monoculture; for selectivity ratio: read-out: selectivity index in fibroblasts
primary keratinocytes = assay: 2D cytotoxicity in uninfected primary keratinocytes; format: cell-based, human; details: absence of viral infection
tdTomato fibroblasts [8] = assay: 3D bioprinted HSE, ALI model, tdTomato signal; format: cell-based, human; details: read-out: ALI CC50; tdTomato fibroblasts, triplicate
Outline: as §2

[9] = Human alphaherpesvirus 1, read-out: submerged IC50 (μM)
[10] = Human alphaherpesvirus 1, read-out: ALI IC50 (μM)
[11] = read-out: submerged IC50, triplicate, 48HPI

| IC50 [2, 9] [µM] | IC50 [3, 10] [µM] | Compound | CC50 at 48 h [4] [nM] | CC50 at 48 h [5] [nM] | Emax [2] [%] | Emax [3] [%] | also measured |
| --- | --- | --- | --- | --- | --- | --- | --- |
| 0.27 | 0.16 | Cc1cccc(C)c1N(CC(=O)Nc1ccc(-c2ncon2)cc1)C(=O)C1CCS(=O)(=O)CC1 [Amenamevir] | > 10000 | > 10000 | 85.3 | 112 | selectivity index in keratinocytes [6]: > 250; selectivity index in fibroblasts [7]: > 400 |
| 1.48 | < 0.04 | COc1ccc(-c2nc(N3CCOCC3)c3sc(CN(C)c4ncc(C(=O)NO)cn4)cc3n2)cn1 [Fimepinostat] | > 10000 | > 10000 | 87.4 | 88.6 | inhibition of viral GFP expression in keratinocytes [6]: at least 50% |
| 0.39 | 0.11 | O=C(Nc1ccc([N+](=O)[O-])cc1Cl)c1cc(Cl)ccc1O [Niclosamide] | > 10000 | > 10000 | 97.1 | 98.7 | – |
| 0.5 | 0.21 | Cc1nc(N(C)C(=O)Cc2ccc(-c3ccccn3)cc2)sc1S(N)(=O)=O [Pritelivir] | > 10000 | > 10000 | 94.6 | 102 | selectivity index in keratinocytes [6]: > 250; selectivity index in fibroblasts [7]: > 400 |
| – | 0.16 | C=CC(=O)N1CC/C(=C\c2ccc(F)c([N+](=O)[O-])c2)C(=O)/C(=C/c2ccc(F)c([N+](=O)[O-])c2)C1 [VLX1570] | – | – | – | – | CC50 (tdTomato fibroblasts [8]): > 10000 nM; CC50 (tdTomato fibroblasts [1]): 8410 nM; submerged Curve Class ([2]; triplicate): −2.5; IC50 [2, 11]: 6.67 µM; submerged Max Inhibition (%) ([2]; triplicate, 48HPI): 55.49%; ALI Curve Class ([3]; triplicate): −1.1; ALI Max Inhibition (%) ([3]; triplicate, 48HPI): 101.22% |
| 0.48 | 0.17 | O=C(/C=C\n1cnc(-c2cc(C(F)(F)F)cc(C(F)(F)F)c2)n1)NNc1ccccn1 [Verdinexor] | > 10000 | > 10000 | 68.6 | 108 | inhibition of viral GFP expression in keratinocytes [6]: at least 50% |

More lines, now with the values behind:

| Compound | IC50 [2, 9] [µM] | IC50 [3, 10] [µM] | CC50 at 48 h [4] [nM] | CC50 at 48 h [5] [nM] | Emax [2] [%] | Emax [3] [%] | also measured |
| --- | --- | --- | --- | --- | --- | --- | --- |
| Nc1nc2c(ncn2COCCO)c(=O)[nH]1 [Acyclovir] | – | – | – | – | – | – | cytotoxic effects on the fibroblasts (tdTomato fibroblasts [1]; submerged and ALI models, tdTomato signal): minimal cytotoxic effects; IC50 ([2]; submerged tissues, assay validation, fig. S5): 0.36 µM; IC50 ([3]; Human alphaherpesvirus 1): < 0.04 µM |
| Nc1ccn([C@@H]2O[C@H](CO)[C@@H](O)C2(F)F)c(=O)n1 [Gemcitabine] | 0.19 | 0.16 | > 10000 | > 10000 | 99.8 | 102 | selectivity ratio [7]: > 750; toxicity in keratinocytes (primary keratinocytes): showed toxicity in keratinocytes |
| CC(C)c1cnn2c(NCc3ccccc3-n3cccn3)nc(OC3CCCNC3)nc12 (centres unmarked) [LDC4297] | – | – | – | – | – | – | CC50 (tdTomato fibroblasts [8]): > 10000 nM; CC50 (tdTomato fibroblasts [1]): > 10000 nM; submerged Curve Class ([2]; triplicate): −2.1; IC50 [2, 11]: 0.68 µM; submerged Max Inhibition (%) ([2]; triplicate, 48HPI): 94.82%; ALI Curve Class ([3]; triplicate): −1.1; IC50 ([3]; read-out: ALI IC50, triplicate, 48HPI): 0.11 µM; ALI Max Inhibition (%) ([3]; triplicate, 48HPI): 99.87% |
| CC(=O)O[C@H]1C[C@H](O[C@H]2[C@@H](O)C[C@H](O[C@H]3[C@@H](O)C[C@H](O[C@H]4CC[C@@]5(C)[C@H](CC[C@@H]6[C@@H]5C[C@@H](O)[C@]5(C)[C@@H](C7=CC(=O)OC7)CC[C@]65O)C4)O[C@@H]3C)O[C@@H]2C)O[C@H](C)[C@H]1O[C@@H]1O[C@H](CO)[C@@H](O)[C@H](O)[C@H]1O [Lanatoside C] | 0.09 | 0.08 | > 10000 | 2490 | 107 | 99.5 | selectivity ratio [7]: > 750; toxicity in keratinocytes (primary keratinocytes): showed toxicity in keratinocytes |
| CC1(C)CC(=O)c2c(C(F)(F)F)nn(-c3ccc(C(N)=O)c(N[C@H]4CC[C@H](O)CC4)c3)c2C1 [SNX-2112] | 0.05 | < 0.04 | > 10000 | 1140 | 102 | 107 | toxicity in keratinocytes (primary keratinocytes): showed toxicity in keratinocytes |
| Fluoroemetine | – | – | – | – | – | – | CC50 (tdTomato fibroblasts [8]): > 10000 nM; CC50 (tdTomato fibroblasts [1]): > 10000 nM |
